Reference: ChEMBL document CHEMBL4422687, “Highly potent and selective aryl-1,2,3-triazolyl benzylpiperidine inhibitors toward butyrylcholinesterase in Alzheimer's disease” (Bioorg Med Chem, 2019)
The source made the active and inactive calls. No cut-off for these calls is given here.

How the values were obtained:
Cholinesterase [1] = biological target: T1, Cholinesterase (Homo sapiens, UniProt P06276); test: Inhibition of recombinant human BuChE using butyrylthiocholine iodide as substrate preincubated for 5 mins followed by substrate addition and measured for 5 mins by Ellman's method
T1 sequence (P06276 whole entry): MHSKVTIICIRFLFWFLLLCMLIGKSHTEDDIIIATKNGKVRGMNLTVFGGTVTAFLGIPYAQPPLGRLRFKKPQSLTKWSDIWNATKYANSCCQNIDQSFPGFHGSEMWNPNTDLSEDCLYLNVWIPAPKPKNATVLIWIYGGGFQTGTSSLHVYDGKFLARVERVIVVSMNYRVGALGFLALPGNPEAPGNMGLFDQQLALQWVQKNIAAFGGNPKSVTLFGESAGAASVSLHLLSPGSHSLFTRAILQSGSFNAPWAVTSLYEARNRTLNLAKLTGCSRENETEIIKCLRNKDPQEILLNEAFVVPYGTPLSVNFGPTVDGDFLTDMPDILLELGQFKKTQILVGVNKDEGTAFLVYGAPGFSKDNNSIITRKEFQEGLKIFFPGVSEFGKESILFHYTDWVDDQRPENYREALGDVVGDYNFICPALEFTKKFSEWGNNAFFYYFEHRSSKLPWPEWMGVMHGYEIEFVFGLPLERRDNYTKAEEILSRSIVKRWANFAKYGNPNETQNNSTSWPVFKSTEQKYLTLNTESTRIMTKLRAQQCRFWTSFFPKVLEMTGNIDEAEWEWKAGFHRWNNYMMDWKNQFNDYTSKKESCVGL

SH-SY5Y [2] = test: Cytotoxicity against human SH-SY5Y cells assessed as reduction in cell viability at 39.6 nM after 24 hrs by XTT assay; type: cell-based; settings: 0.0396 µM
SH-SY5Y [3] = test: Cytotoxicity against human SH-SY5Y cells assessed as reduction in cell viability at BuChE IC50 after 120 hrs by XTT assay; type: cell-based
Procedure, shortened: (§1)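 SH-SY5Y human neuroblastoma cells were treated with seven concentrations of each compound. Viability was read by XTT colorimetric assay after a 24 h or 120 h recovery period.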

Acetylcholinesterase = Acetylcholinesterase (Homo sapiens, UniProt P22303); test: Inhibition of recombinant human AChE using acetylthiocholine iodide as substrate preincubated for 5 mins followed by substrate addition and measured for 5 mins by Ellman's method
Chain of Acetylcholinesterase (P22303 whole entry): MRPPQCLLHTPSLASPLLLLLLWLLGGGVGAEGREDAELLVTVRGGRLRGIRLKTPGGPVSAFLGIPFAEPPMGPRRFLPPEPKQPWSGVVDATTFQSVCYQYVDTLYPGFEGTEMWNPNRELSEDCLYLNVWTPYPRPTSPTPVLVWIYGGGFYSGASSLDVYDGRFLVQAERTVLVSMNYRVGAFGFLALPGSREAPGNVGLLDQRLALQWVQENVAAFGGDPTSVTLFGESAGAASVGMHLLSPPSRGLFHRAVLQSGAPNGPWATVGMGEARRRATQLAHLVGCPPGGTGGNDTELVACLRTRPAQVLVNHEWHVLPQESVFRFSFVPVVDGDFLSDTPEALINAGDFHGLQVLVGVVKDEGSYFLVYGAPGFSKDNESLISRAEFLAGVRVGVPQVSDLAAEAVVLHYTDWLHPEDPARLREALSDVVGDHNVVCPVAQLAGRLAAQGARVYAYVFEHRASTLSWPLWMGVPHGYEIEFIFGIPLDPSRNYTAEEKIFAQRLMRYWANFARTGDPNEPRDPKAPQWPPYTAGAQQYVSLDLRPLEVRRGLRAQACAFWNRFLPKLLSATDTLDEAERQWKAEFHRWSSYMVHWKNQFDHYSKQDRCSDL

Cholinesterase [4] = biological target: T1, Cholinesterase; test: Mixed-type inhibition of recombinant human BuChE using varying levels of butyrylthiocholine iodide as substrate by Lineweaver-burk plot analysis
SH-SY5Y [5] = test: Cytotoxicity against human SH-SY5Y cells assessed as reduction in cell viability at BuChE IC50 after 24 hrs by XTT assay; type: cell-based; procedure, shortened: as §1
SH-SY5Y [6] = test: Cytotoxicity against human SH-SY5Y cells assessed as reduction in cell viability at 40 uM after 24 hrs by XTT assay; type: cell-based
Homo sapiens = organism: Homo sapiens; test: Selectivity ratio of IC50 for recombinant human AChE to IC50 for recombinant human BuChE
Cholinesterase [7] = biological target: T1, Cholinesterase; test: Potency index, ratio of donepezil IC50 to test compound IC50 for recombinant human BuChE
SH-SY5Y [8] = test: Cytotoxicity against human SH-SY5Y cells assessed as reduction in cell viability at 2.5 uM after 24 hrs by XTT assay; type: cell-based
SH-SY5Y [9] = test: Cytotoxicity against human SH-SY5Y cells assessed as reduction in cell viability at 80 uM after 24 hrs by XTT assay; type: cell-based

`N[C@@H](Cn1cc(-c2ccccc2)nn1)C(=O)NCC1CCN(Cc2ccccc2)CC1` was tested, and the IC50 (Cholinesterase [1]) was 0.0099 µM, the Activity (SH-SY5Y [2]) was “Toxic” and the Activity (SH-SY5Y [3]) was “Non-Toxic”. The IC50 (Acetylcholinesterase) was greater than 10 µM, the inhibition (Cholinesterase [4]) was “Active” and the Activity (SH-SY5Y [5]) was “Non-Toxic”.
`CCOc1ccc2[nH]c(SCc3cn(CC4CCN(Cc5ccccc5)CC4)nn3)nc2c1` gave an IC50 (Cholinesterase [1]) of 1.91 µM and an IC50 (Acetylcholinesterase) of 6.9 µM.
In the case of `N[C@@H](CCCCn1cc(-c2ccccc2)nn1)C(=O)NCC1CCN(Cc2ccccc2)CC1`, the IC50 (Cholinesterase [1]) is reported as 0.97 µM, the Activity (SH-SY5Y [6]) is reported as “Toxic” and the Activity (SH-SY5Y [3]) is reported as “Non-Toxic”. For the same molecule, the IC50 (Acetylcholinesterase) was greater than 10 µM and the Activity (SH-SY5Y [5]) was “Non-Toxic”.
`CC(=O)N[C@@H](Cn1cc(-c2ccccc2)nn1)C(=O)NCC1CCN(Cc2ccccc2)CC1` gave an IC50 (Cholinesterase [1]) of 0.00017 µM, a Ratio IC50 (Homo sapiens) greater than 58000 and an IC50 (Acetylcholinesterase) greater than 10 µM. The inhibition (Cholinesterase [4]) was “Active”, the Ratio IC50 (Cholinesterase [7]) was 53000 and the Activity (SH-SY5Y [5]) was “Non-Toxic”.
For `c1ccc(CN2CCC(Cn3cc(CNc4ncnc5ccccc45)nn3)CC2)cc1`, the IC50 (Cholinesterase [1]) was 2.95 µM and the IC50 (Acetylcholinesterase) was 4.22 µM.
`CC(=O)N[C@@H](CCCCn1cc(-c2ccccc2)nn1)C(=O)NCC1CCN(Cc2ccccc2)CC1` was tested, and the IC50 (Cholinesterase [1]) was 1.02 µM, the Activity (SH-SY5Y [3]) was “Non-Toxic” and the IC50 (Acetylcholinesterase) was greater than 10 µM. The Activity (SH-SY5Y [8]) was “Toxic”, the Ratio IC50 (Cholinesterase [7]) was 9 and the Activity (SH-SY5Y [5]) was “Non-Toxic”. For the same molecule, the Activity (SH-SY5Y [9]) was “Toxic”.
For `O=C1c2ccccc2C(=O)N1Cc1cn(CC2CCN(Cc3ccccc3)CC2)nn1`, the IC50 (Cholinesterase [1]) was greater than 10 µM and the IC50 (Acetylcholinesterase) was 4.9 µM.
Work on `c1ccc(CN2CCC(Cn3cc(CSc4nc5ccccc5[nH]4)nn3)CC2)cc1` yielded an IC50 (Cholinesterase [1]) of 0.065 µM and an IC50 (Acetylcholinesterase) of 7.33 µM.
`O=C(Cc1c[nH]c2ccccc12)NCc1cn(CC2CCN(Cc3ccccc3)CC2)nn1` was tested, and the IC50 (Cholinesterase [1]) was 5.3 µM and the IC50 (Acetylcholinesterase) was greater than 10 µM.
In the case of `COc1cc2c(cc1OC)C(=O)C(Cc1cn(CC3CCN(Cc4ccccc4)CC3)nn1)C2` (stereo not drawn), the IC50 (Cholinesterase [1]) is reported as greater than 10 µM and the IC50 (Acetylcholinesterase) is reported as 4.92 µM.
For `COc1cc2ncnc(NCc3cn(CC4CCN(Cc5ccccc5)CC4)nn3)c2cc1OC`, the IC50 (Cholinesterase [1]) was greater than 10 µM and the IC50 (Acetylcholinesterase) was 3.94 µM.
